# Sampled rows, rich in hits. Any-hit rate of the full collection: about 1.9%.
# RAM inhibit: inhibitors of the yeast RAM network, primary screen, dse1pr::URA3 reporter, 5-FOA selection; S. cerevisiae dse1pr::URA3 reporter, 5-FOA growth OD615, 2 d; analog-sensitive cbk1-as2 kinase mutant strain; inhibition, % at 50 µM; 190,000 compounds, 1.8% hits; AID 868, 2007;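 active = inhibition above a set limit, 3 SD over mean compound inhibition, cut at about 8.4% in these data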;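 also: 0% = DMSO-only wells with no growth and 100% = 10 µM 1-NA-PP1 full growth; inhibition rescues growth on 5-FOA so higher OD means more RAM inhibition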
# pCIP destab: p/CIP-EGFP fusion destabilizers, primary screen, fluorescence, F442A cells. Q05BA5. 16 h. decrease of EGFP signal, % at 10 µM. 290,000 compounds, 0.01% hits. AID 1984, 2009;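 active = EGFP signal decrease of at least 30% at 10 µM or well 3 SD below plate mean, unless failing retest; inactive = the rest, including hits failing retest or dose response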
# Dynein cargo inh: inhibitors of GR-EGFP nuclear translocation, primary screen, dynein cargo transport inhibitor project, imaging, high-content, 3617.4 mouse cells | test concentration mostly 20 µM; stimulated with dexamethasone, 1 µM; hits give low values | z-score, hits read low | 220,000 compounds, 0.47% hits | AID 1381, 2008;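 active = plate z-score of nuclear minus cytoplasmic receptor signal below a set negative limit, without overly bright fluorescence or cell loss, cut at about -3.5 in these data, passing the limit was not always enough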;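 also: z-score of nuclear minus cytoplasmic ring GR-EGFP intensity difference per well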
#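 Buffer or medium: Induction medium lacking tetracycline, stripped serum | Also added: Dexamethasone agonist, 1.0 µM final, for 30 min | Timing: 48 h induction, 1 h compound, 30 min dex at 37 °C | Detection: Formaldehyde fixation, Hoechst nuclear stain, 10x automated fluorescence imaging | Measure: Nuclear versus cytoplasmic GR-EGFP signal, averaged per well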
# p47phox inh: p47phox/p22phox peptide binding inhibitors, primary screen, biochemical, uHTS, NADPH oxidase regulatory subunit; Neutrophil cytosol factor 1 (Homo sapiens), P14598; fluorescence polarization, 2 h; inhibition, % at 24.7 µM; 220,000 compounds, 0.53% hits;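 active = inhibition above about 30%, limit read from the data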;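 also: 0% = p47phox with labelled peptide and 100% = labelled peptide alone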
# Target sequence (P14598 whole entry, looked up): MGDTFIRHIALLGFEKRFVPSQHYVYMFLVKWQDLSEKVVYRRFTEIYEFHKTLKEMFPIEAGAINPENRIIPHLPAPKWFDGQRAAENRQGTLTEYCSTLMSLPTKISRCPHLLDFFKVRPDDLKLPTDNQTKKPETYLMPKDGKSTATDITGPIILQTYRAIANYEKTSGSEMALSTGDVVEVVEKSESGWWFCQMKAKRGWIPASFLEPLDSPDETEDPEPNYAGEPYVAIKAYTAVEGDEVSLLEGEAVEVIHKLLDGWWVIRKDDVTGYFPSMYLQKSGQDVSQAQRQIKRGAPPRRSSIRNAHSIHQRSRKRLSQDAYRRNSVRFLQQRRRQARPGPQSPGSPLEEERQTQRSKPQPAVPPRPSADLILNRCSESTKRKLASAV
# * marks the source's active call; other numbers are inactive results; i = inactive; . = no result given.
SMILES,RAM inhibit,pCIP destab,Dynein cargo inh,p47phox inh
COc1cc2c(cc1NC(=O)c1cccc(Br)c1)CCCC2,9.3*,5.7,-0.0858,4.2
O=C(CCCCC(=O)NCCc1ccccc1)NCCc1ccccc1,.,2.7,.,.
CCOc1ccccc1NC(=O)CCN(c1ccc(C)cc1)S(=O)(=O)c1ccccc1,9.2*,-1.2,-0.167,6.8
O=[N+]([O-])c1ccc(Cl)c2c1C1C=CCC1C(c1ccccn1)N2 (stereo not drawn),1.0,-5.9,-1,0.3
COc1ccccc1CNC(=O)N1CCN(c2ccccc2C)CC1,.,-6.6,.,.
CC(=O)NC(CC(=O)N(C)C1CCCCC1)c1ccccc1 (stereo not drawn),.,-6.0,.,.
O=C(c1ccc(N2C(=O)C3C4CC(C(Br)C4Br)C3C2=O)cc1)N1CCCCC1 (stereo not drawn),.,6.5,.,.
COc1ccc(C(=O)N/N=C/c2cc3ccccc3[nH]c2=S)cc1,9.5*,-13.9,-0.0499,-4.4
C=CCN(CC=C)c1ccc(N2C(=O)C3CCCCC3C2=O)cc1[N+](=O)[O-] (stereo not drawn),9.0*,-6.1,1,0.4
Cc1nn(Cc2ccccc2)c(Cl)c1C(=O)OCc1nnc(-c2ccc(Cl)cc2)o1,8.6*,3.5,-0.448,-44.5
COc1ccc(OC)c(Nc2nc(=O)c3cccnc3s2)c1,2.4,26.1,-1.29,60.2*
CCOc1ccc(S(=O)(=O)N2CCC(C(=O)NCC3CCCO3)CC2)cc1Cl (stereo not drawn),.,-19.0,.,.
CN(C)S(=O)(=O)N1CCN(c2ccc([N+](=O)[O-])c(NC3CC3)c2)CC1,8.6*,-4.4,-0.46,7.2
CCCCOc1ccc2c(C)cc(=O)oc2c1OCCCC,8.8*,-0.4,0.203,-1.2
N#C/C(=C\c1ccc(N2CCCCC2)o1)C(=O)Nc1cccc(Br)c1,3.7,-18.8,-10.2,36.6*
CCNC(=O)COC(=O)COc1ccc(Cl)cc1C,0.7,-2.2,0.105,14.6
CCS(=O)(=O)C1=NN2C(=N)/C(=C\c3ccc(SCc4ccco4)o3)C(=O)N=C2S1,10.9*,-30.0,0.3,-33.7
COc1ccc(NC(=O)c2csc(Cc3ccc(Cl)cc3)n2)cc1,11.1*,-8.8,-0.238,-10.1
CN(C)CCNC(=O)/C(=C/c1ccc(-c2ccc(Cl)cc2Cl)o1)NC(=O)c1ccccc1,-0.9,4.7,-5.12,31.8*
CCN(c1ccccc1)S(=O)(=O)c1ccc(C(=O)Oc2ccc(C(C)=O)cc2)cc1,9.1*,10.9,-0.786,-7.8
Cc1nc(C)c(C(=O)N2CCCC(C(=O)c3cc(F)ccc3F)C2)s1 (stereo not drawn),.,-1.6,.,.
CC(NCc1cc(Br)ccc1OCC(N)=O)C12CC3CC(CC(C3)C1)C2 (stereo not drawn),.,-5.6,.,.
O=C(Nc1cccc(C(F)(F)F)c1)NC1CCCCC1,1.7,0.2,-0.405,-20.0
CS(=O)(=O)N(Cc1ccc(Cl)cc1)c1ccc(C(=O)NCCC2=CCCCC2)cc1,9.8*,-11.2,-0.0976,-1.2
Cc1ccc(NC(=O)c2cc(S(=O)(=O)NCCC3=CCCCC3)ccc2F)cc1F,2.5,4.4,0.547,-7.5
SMILES,RAM inhibit,pCIP destab,Dynein cargo inh,p47phox inh
N#Cc1cc(-c2ccccc2)nn1-c1ccccc1,1.6,16.2,-0.948,33.7*
COc1ccc(C(=O)NC2CCN(C(=S)Nc3cccc(C)c3C)CC2)cc1,8.6*,5.2,1.51,-7.7
COC(=O)c1sc2ncccc2c1OCc1cccc(Cl)c1,9.6*,-4.1,0.0257,-14.0
O=C(NCCC1=CCCCC1)c1ccc(Cl)cc1,0.0,3.4,-0.204,-2.7
CCN(CC)C(=O)Cn1cc(C(=O)C(=O)N2CCN(c3ccc(OC)cc3)CC2)c2ccccc21,.,2.8,.,.
Cc1ccc(-n2c(O)c(C=Nc3ccccc3-c3n[nH]c(=S)[nH]c3=O)c3ccccc3c2=O)c(C)c1,10.8*,-20.0,-0.82,-39.9
O=C(COc1ccc(Cl)cc1Cl)Nc1ccc(CN2CCOCC2)cc1,.,-6.1,.,.
CCOc1cc(Cl)c(NC(=O)CC)cc1OCC,0.1,9.4,0.117,-6.0
COCCNC(=O)C(c1cccs1)N(C(=O)Cn1nnc2ccccc21)c1ccccc1 (stereo not drawn),0.6,7.8,0.382,-3.5
CCN1CCN(Cc2ccc(NC(=O)c3cc(NC(=O)C(=O)c4c[nH]c5ccccc45)cc(OC)c3)cc2C(F)(F)F)CC1,.,2.3,-0.0615,37.3*
CCSc1nc2ccccc2n1CC(N)=O,2.1,-8.1,-0.0629,-2.9
COC(=O)c1ccccc1NC(=O)c1ccc(COc2ccc(C)c(C)c2)o1,10.2*,-4.8,-0.889,-69.7
COc1ccc(/C=C/C(=O)c2ccc(C)c([N+](=O)[O-])c2)cc1O,-0.1,-2.1,-0.191,-13.3
Cc1ccc(SCCNC(=O)/C=C/c2cccc([N+](=O)[O-])c2)cc1,9.7*,-9.5,0.18,-7.9
O=C1c2ccccc2C(=O)N1CCCCSc1nnc2ccccn12,0.1,10.0,-0.59,132.7*
O=C(O)CSc1nc(-c2ccccc2)nc2c1oc1ccccc12,9.8*,3.8,0.187,-2.1
CC(OC(=O)Cc1ccc(Cl)cc1)C(=O)NCCC1=CCCCC1 (stereo not drawn),9.0*,-10.4,0.437,7.4
CCOc1ccc(NC(=O)C2CCCN(S(=O)(=O)c3c(C)noc3C)C2)cc1 (stereo not drawn),.,-8.8,.,.
CCOc1ccc(CCNC(=O)c2cc3sccc3n2CC)cc1OCC,9.0*,-26.8,-0.356,-12.6
Cc1ccc(OCC(=O)Nc2ccc(S(=O)(=O)Nc3onc(C)c3C)cc2)cc1,10.4*,-12.0,-0.24,-10.8
Cc1nc2scc(C)n2c(=O)c1S(=O)(=O)N1CCN(c2cccc(C(F)(F)F)c2)CC1,.,9.5,.,.
COc1ccc(C(=O)Nc2cc(OC)c(NC(=O)c3ccco3)cc2OC)cc1,2.1,4.3,-0.566,63.4*
CCOc1ccccc1NC(=O)C(OC(=O)c1ccccc1O)c1ccccc1 (stereo not drawn),8.9*,1.5,0.258,-2.4
C=CC[C@@H]1C=C[C@H](O/N=C/c2ccc(C(=O)N3[C@H](c4ccc(C)cc4)[C@@H](C)CC[C@H]3C(=O)OC)cc2)[C@@H](CO)O1,3.9,5.5,-0.79,-3.2
Cc1ccc(S(=O)(=O)N2CCCC2C(=O)OCc2ccccc2)cc1 (stereo not drawn),9.4*,-9.6,-0.63,0.8
O=c1oc2ccccc2cc1-c1nc(-c2cccs2)cs1,3.7,3.6,i,51.8*
O=C(NCc1ccc2c(c1)CCO2)Nc1ccccc1,.,12.1,0.197,-5.7
O=C(OCc1nnc(-c2ccc(Cl)cc2)o1)c1ccc(O)cc1,3.9,-6.0,-0.433,-2.5

# Source: PubChem (several laboratories)
